Key:
[1] = tested on: EI^Q (H189Q); experiment: Enzyme kinetic assay; format: biochemical, E. coli; conditions: 37°C
Procedure, shortened: (§1)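 Wild-type E. coli Enzyme I or its H189Q or H189A active-site mutant, expressed and purified. PEP hydrolysis to inorganic phosphate and pyruvate was followed spectrophotometrically at 37°C with a coupled phosphate-detection kit. Enzymatic velocities at varying PEP were fit to the Michaelis-Menten equation to give Km. For display, velocities were normalised to each fit's maximum velocity.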

[2] = tested on: EI^A (H189A); experiment: Enzyme kinetic assay; format: biochemical, E. coli; conditions: 37°C
Procedure, shortened: as §1

[3] = tested on: EI^WT; experiment: Enzyme kinetic assay; format: biochemical, E. coli; conditions: 37°C
Procedure, shortened: as §1

[4] = tested on: isolated EIC; conditions: cited from earlier work

C=C(OP(=O)(O)O)C(=O)O [PEP, phosphoenolpyruvate]
Km [1]: ~130 µM | Km [2]: < 50 µM | Km [3]: ~330 µM | Km [4]: ~370 µM

Source: publication PMC4293084 (Nature communications, 2015)
